# Assay results taken from ChEMBL document CHEMBL1126267, “A novel synthesis and potent antiinflammatory activity of 4-hydroxy-2(1H)-oxo-1-phenyl-1,8-naphthyridine-3-carboxamides” (1992).
# Columns and labels:
# Assay type in all cases: functional
# Details in all cases: route oral
# [1] = system: Rattus norvegicus; assay: Antiinflammatory activity on Carrageenan rat's paw edema(CPE) after peroral administration of 100 mg/kg dose with control swelling of 64.2%
# [2] = system: Rattus norvegicus; assay: Inhibition of Zymosan-induced rat's paw edema(ZPE) after peroral administration of 100 mg/kg dose.
# In short: (§1)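 Male Wistar rats (about 150 g) were dosed orally with compound suspended in 5% arabic gum, 1 h before a subplantar hind-paw injection of 0.1 mL saline. The irritant was 1% zymosan for 33 or 1% λ-carrageenin for 34. Paw volume was measured by plethysmograph before dosing and at 4 h (zymosan) or 3 h (carrageenin). Swelling is relative to initial volume, as mean ± SEM. % inhibition is versus the control group's mean swelling.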
# [3] = system: Rattus norvegicus; assay: Compound was tested for the inhibition of rat reversed passive Arthus pleurisy after peroral administration of 100 mg/kg dose at 0.72 mL of exudate volume with 0.54 mL of control (injected intrapleurally)
# In short: (§2)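 Male Wistar rats (about 250 g) were given compound orally before the antiserum. Under ether anesthesia, 0.2 mL rabbit anti-egg albumin antiserum was injected intrapleurally. After 30 min, egg albumin (15 mg/100 g body weight in 0.1 mL saline) was given iv. Rats were killed 4.5 h later and the thoracic cavity was rinsed with 5 mL saline. Exudate volume and infiltrated cell number were measured, with inhibition % versus controls as mean ± SEM.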
# [4] = system: Rattus norvegicus; assay: Inhibition of carrageenan-induced rat's paw edema (CPE) after peroral administration of 100 mg/kg dose.; in short: as §1
# [5] = system: Rattus norvegicus; assay: Antiinflammatory activity on Zymosan-induced rat's paw edema(ZPE) after peroral administration of 100 mg/kg dose with control swelling of 71.7%
# In short: (§3)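 Male Wistar rats weighing about 150 g were dosed orally with compound suspended in 5% arabic gum. 1 h later, 1% zymosan in 0.1 mL saline was injected subplantarly into the hind paw. Paw volume was measured by plethysmograph before dosing and 4 h after zymosan, with edema as the volume difference. Inhibition % was derived from mean swelling versus the control group.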
# [6] = system: Rattus norvegicus; assay: Compound was tested for the inhibition of rat reversed passive Arthus pleurisy after peroral administration of 100 mg/kg dose at 3.82*10e6 no of cells with 3.62*10e6 cells of control
# In short: (§4)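 Male Wistar rats (about 250 g) under ether received 0.2 mL rabbit anti-egg-albumin antiserum intrapleurally. Thirty min later they got 15 mg EA/100 g body weight in 0.1 mL saline iv. Compounds were given orally beforehand. Rats were killed 4.5 h after induction and the thoracic cavity rinsed with 5 mL saline. Exudate volume and infiltrated cell count were read as mean ± SE. % inhibition is versus control.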
# [7] = system: Rattus norvegicus; assay: Antiinflammatory activity on Zymosan-induced rat's paw edema(ZPE) after peroral administration of 100 mg/kg dose with control swelling of 72.9%; in short: as §3
# [8] = system: Rattus norvegicus; assay: Compound was tested for the inhibition of rat reversed passive Arthus pleurisy after peroral administration of 100 mg/kg dose at 0.28 mL of exudate volume with 0.82 mL of control (injected intrapleurally); in short: as §2
# [9] = system: Rattus norvegicus; assay: Antiinflammatory activity on Carrageenan rat's paw edema(CPE) after peroral administration of 100 mg/kg dose with control swelling of 71.9%
# [10] = system: Rattus norvegicus; assay: Compound was tested for the inhibition of rat reversed passive Arthus pleurisy after peroral administration of 100 mg/kg dose at 1.19*10e6 no of cells with 7.4*10e6 cells of control; in short: as §2
# [11] = system: Rattus norvegicus; assay: Compound was tested for the inhibition of rat reversed passive Arthus pleurisy after peroral administration of 100 mg/kg dose at 3.02*10e6 no of cells with 3.86*10e6 cells of control; in short: as §2
# [12] = system: Rattus norvegicus; assay: Compound was tested for the inhibition of rat reversed passive Arthus pleurisy after peroral administration of 100 mg/kg dose at 0.65 mL of exudate volume with 0.86 mL of control (injected intrapleurally); in short: as §2
# [13] = system: Rattus norvegicus; assay: Compound was tested for the inhibition of rat reversed passive Arthus pleurisy after peroral administration of 100 mg/kg dose at 3.02*10e6 no of cells with 3.37*10e cells of control; in short: as §2
# [14] = system: Rattus norvegicus; assay: Compound was tested for the inhibition of rat reversed passive Arthus pleurisy after peroral administration of 100 mg/kg dose at 0.43 mL of exudate volume with 0.46 mL of control (injected intrapleurally); in short: as §2
# [15] = system: Rattus norvegicus; assay: Antiinflammatory activity on Carrageenan rat's paw edema(CPE) after peroral administration of 100 mg/kg dose with control swelling of 65.6%
# [16] = system: Rattus norvegicus; assay: Antiinflammatory activity on Zymosan-induced rat's paw edema(ZPE) after peroral administration of 100 mg/kg dose with control swelling of 61.0%; in short: as §3
# [17] = system: Rattus norvegicus; assay: Compound was tested for the inhibition of rat reversed passive Arthus pleurisy after peroral administration of 100 mg/kg dose at 0.82 mL of exudate volume with 0.86 mL of control (injected intrapleurally); in short: as §2
# [18] = system: Rattus norvegicus; assay: Compound was tested for the inhibition of rat reversed passive Arthus pleurisy after peroral administration of 100 mg/kg dose at 3.22*10e6 no of cells with 3.86*10e6 cells of control; in short: as §2
# [19] = system: Rattus norvegicus; assay: Antiinflammatory activity on Carrageenan rat's paw edema(CPE) after peroral administration of 100 mg/kg dose with control swelling of 90.0%
# [20] = system: Rattus norvegicus; assay: Antiinflammatory activity on Zymosan-induced rat's paw edema(ZPE) after peroral administration of 100 mg/kg dose with control swelling of 85.5%; in short: as §3
# [21] = system: Rattus norvegicus; assay: Antiinflammatory activity on Zymosan-induced rat's paw edema(ZPE) after peroral administration of 100 mg/kg dose with control swelling of 69.5%; in short: as §3
# [22] = system: Rattus norvegicus; assay: Compound was tested for the inhibition of rat reversed passive Arthus pleurisy after peroral administration of 100 mg/kg dose at 3.77*10e6 no of cells with 3.86*10e6 cells of control; in short: as §4
# [23] = system: Rattus norvegicus; assay: Antiinflammatory activity on Carrageenan rat's paw edema(CPE) after peroral administration of 100 mg/kg dose with control swelling of 63.7%
# [24] = system: Rattus norvegicus; assay: Compound was tested for the inhibition of rat reversed passive Arthus pleurisy after peroral administration of 100 mg/kg dose at 0.64 mL of exudate volume with 0.79 mL of control (injected intrapleurally); in short: as §2
# [25] = system: Rattus norvegicus; assay: Compound was tested for the inhibition of rat reversed passive Arthus pleurisy after peroral administration of 3 mg/kg dose at 0.59 mL of exudate volume with 0.55 mL of control (injected intrapleurally); in short: as §4
# [26] = system: Rattus norvegicus; assay: Compound was tested for the inhibition of rat reversed passive Arthus pleurisy after peroral administration of 10 mg/kg dose at 3.2*10e6 no of cells with 2.77*10e6 cells of control; in short: as §2
# [27] = system: Rattus norvegicus; assay: Compound was tested for the inhibition of rat reversed passive Arthus pleurisy after peroral administration of 10 mg/kg dose at 0.44 mL of exudate volume with 0.55 mL of control (injected intrapleurally); in short: as §2
# [28] = system: Rattus norvegicus; assay: Compound was tested for the inhibition of rat reversed passive Arthus pleurisy after peroral administration of 3 mg/kg dose at 4.01*10e6 no of cells with 2.77*10e6 cells of control; in short: as §4
# [29] = system: Rattus norvegicus; assay: Antiinflammatory activity on Carrageenan rat's paw edema(CPE) after peroral administration of 100 mg/kg dose with control swelling of 73.7%
# [30] = system: Rattus norvegicus; assay: Compound was tested for the inhibition of rat reversed passive Arthus pleurisy after peroral administration of 100 mg/kg dose at 5.76*10e6 no of cells with 7.4*10e6 cells of control; in short: as §4
# [31] = system: Rattus norvegicus; assay: Compound was tested for the inhibition of rat reversed passive Arthus pleurisy after peroral administration of 100 mg/kg dose at 0.66 mL of exudate volume with 0.82 mL of control (injected intrapleurally); in short: as §2
# [32] = system: Rattus norvegicus; assay: Antiinflammatory activity on Zymosan-induced rat's paw edema(ZPE) after peroral administration of 100 mg/kg dose with control swelling of 62.0%; in short: as §3
# [33] = system: Rattus norvegicus; assay: Compound was tested for the inhibition of rat reversed passive Arthus pleurisy after peroral administration of 100 mg/kg dose at 0.61 mL of exudate volume with 0.54 mL of control (injected intrapleurally); in short: as §2
# [34] = system: Rattus norvegicus; assay: Compound was tested for the inhibition of rat reversed passive Arthus pleurisy after peroral administration of 100 mg/kg dose at 3.37*10e6 no of cells with 3.62*10e6 cells of control; in short: as §4
# [35] = system: Rattus norvegicus; assay: Antiinflammatory activity on Carrageenan rat's paw edema(CPE) after peroral administration of 100 mg/kg dose with control swelling of 68.1%
# [36] = system: Rattus norvegicus; assay: Compound was tested for the inhibition of rat reversed passive Arthus pleurisy after peroral administration of 100 mg/kg dose at 0.66 mL of exudate volume with 0.79 mL of control (injected intrapleurally); in short: as §2
# [37] = system: Rattus norvegicus; assay: Compound was tested for the inhibition of rat reversed passive Arthus pleurisy after peroral administration of 100 mg/kg dose at 3.36*10e6 no of cells with 3.86*10e6 cells of control; in short: as §2
smiles,measurement,setting,value
CCCCNC(=O)c1c(O)c2cccnc2n(-c2ccccc2)c1=O,Swelling,[1],51.1%
same,inhibition in vivo at 100 mg/kg,[2],12.8%
same,inhibition in vivo at 100 mg/kg,[3],-36.7%
same,inhibition in vivo at 100 mg/kg,[4],20.4%
same,Swelling,[5],62.5%
same,inhibition in vivo at 100 mg/kg,[6],7.7%
Cc1cnccc1NC(=O)c1c(O)c2cccnc2n(-c2ccccc2)c1=O,inhibition in vivo at 100 mg/kg,[2],26.9%
same,Swelling,[7],53.3%
same,inhibition in vivo at 100 mg/kg,[8],65.9%
same,inhibition in vivo at 100 mg/kg,[4],8.8%
same,Swelling,[9],64.6%
same,inhibition in vivo at 100 mg/kg,[10],83.9%
Cc1cccc(NC(=O)c2c(O)c3cccnc3n(-c3ccccc3)c2=O)c1,Swelling,[1],61.3%
same,inhibition in vivo at 100 mg/kg,[2],14.2%
same,inhibition in vivo at 100 mg/kg,[11],28.5%
same,inhibition in vivo at 100 mg/kg,[4],4.5%
same,Swelling,[5],61.5%
same,inhibition in vivo at 100 mg/kg,[12],27.3%
O=C(NN1CCOCC1)c1c(O)c2cccnc2n(-c2ccccc2)c1=O,inhibition in vivo at 100 mg/kg,[2],-8.5%
same,inhibition in vivo at 100 mg/kg,[4],-26.2%
same,inhibition in vivo at 100 mg/kg,[13],10.4%
same,inhibition in vivo at 100 mg/kg,[14],14.6%
same,Swelling,[15],82.8%
same,Swelling,[16],66.2%
O=C(Nc1cccc(Cl)c1)c1c(O)c2cccnc2n(-c2ccccc2)c1=O,inhibition in vivo at 100 mg/kg,[2],7.6%
same,inhibition in vivo at 100 mg/kg,[4],13.4%
same,inhibition in vivo at 100 mg/kg,[17],5.2%
same,inhibition in vivo at 100 mg/kg,[18],21.7%
same,Swelling,[19],77.9%
same,Swelling,[20],79%
O=C(Nc1nccs1)c1c(O)c2cccnc2n(-c2ccccc2)c1=O,inhibition in vivo at 100 mg/kg,[2],4.6%
same,inhibition in vivo at 100 mg/kg,[4],2.5%
same,Swelling,[21],66.3%
same,inhibition in vivo at 100 mg/kg,[22],15.4%
same,Swelling,[23],69.9%
same,inhibition in vivo at 100 mg/kg,[24],18.1%
COc1ccc2c(c1)c(CC(=O)O)c(C)n2C(=O)c1ccc(Cl)cc1 [INDOMETHACIN],inhibition in vivo at 3 mg/kg,[25],-8.7%
same,inhibition in vivo at 10 mg/kg,[26],-20.9%
same,inhibition in vivo at 10 mg/kg,[27],23.9%
same,inhibition in vivo at 3 mg/kg,[28],-60.2%
COc1ccc(NC(=O)c2c(O)c3cccnc3n(-c3ccccc3)c2=O)cn1,inhibition in vivo at 100 mg/kg,[2],13.1%
same,Swelling,[29],72.3%
same,inhibition in vivo at 100 mg/kg,[4],-10.2%
same,inhibition in vivo at 100 mg/kg,[30],22.2%
same,Swelling,[16],53%
same,inhibition in vivo at 100 mg/kg,[31],19.5%
O=C(NCc1ccccc1)c1c(O)c2cccnc2n(-c2ccccc2)c1=O,Swelling,[32],60.3%
same,inhibition in vivo at 100 mg/kg,[2],1.6%
same,inhibition in vivo at 100 mg/kg,[33],-14.3%
same,inhibition in vivo at 100 mg/kg,[4],11.3%
same,inhibition in vivo at 100 mg/kg,[34],9.6%
same,Swelling,[35],60.4%
O=C(Nc1cccc([N+](=O)[O-])c1)c1c(O)c2cccnc2n(-c2ccccc2)c1=O,inhibition in vivo at 100 mg/kg,[2],5.7%
same,inhibition in vivo at 100 mg/kg,[4],7.4%
same,Swelling,[19],83.6%
same,Swelling,[20],80.6%
same,inhibition in vivo at 100 mg/kg,[36],19.1%
same,inhibition in vivo at 100 mg/kg,[37],15.4%
